In publication PMC6926016 (Proceedings of the National Academy of Sciences of the …, 2019):

Key:
Type in all cases: cell-based
Settings in all cases: Ca2+ assay
rat TRPA1 = rat TRPA1 (Rattus norvegicus, UniProt Q6RI86); assay: Calcium influx assay, rat TRPA1
How it was run: (§1)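 TRPA1 orthologue cDNAs in pcDNA3.1 Hygro, transiently transfected, each construct tested in at least 2 independent transfections. Fluorescence Ca2+ influx (RFU) read in Hanks balanced salt solution with 1.26 mM Ca2+ and 1.0 mM Mg2+.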

chicken TRPA1 = assay: Calcium influx assay, chicken TRPA1
How it was run: as §1

guinea pig TRPA1 = guinea pig TRPA1 (Cavia porcellus, UniProt H0VJD1); assay: Calcium influx assay, guinea pig TRPA1
How it was run: as §1

human TRPA1 = human TRPA1 (Homo sapiens, UniProt O75762); assay: Calcium influx assay in HEK-293F cells transiently expressing human TRPA1
dog TRPA1 = dog TRPA1 (Canis lupus familiaris, UniProt A0A8I3Q1Q7); assay: Calcium influx assay, dog TRPA1
How it was run: as §1

Sequence of human TRPA1 (O75762 whole entry): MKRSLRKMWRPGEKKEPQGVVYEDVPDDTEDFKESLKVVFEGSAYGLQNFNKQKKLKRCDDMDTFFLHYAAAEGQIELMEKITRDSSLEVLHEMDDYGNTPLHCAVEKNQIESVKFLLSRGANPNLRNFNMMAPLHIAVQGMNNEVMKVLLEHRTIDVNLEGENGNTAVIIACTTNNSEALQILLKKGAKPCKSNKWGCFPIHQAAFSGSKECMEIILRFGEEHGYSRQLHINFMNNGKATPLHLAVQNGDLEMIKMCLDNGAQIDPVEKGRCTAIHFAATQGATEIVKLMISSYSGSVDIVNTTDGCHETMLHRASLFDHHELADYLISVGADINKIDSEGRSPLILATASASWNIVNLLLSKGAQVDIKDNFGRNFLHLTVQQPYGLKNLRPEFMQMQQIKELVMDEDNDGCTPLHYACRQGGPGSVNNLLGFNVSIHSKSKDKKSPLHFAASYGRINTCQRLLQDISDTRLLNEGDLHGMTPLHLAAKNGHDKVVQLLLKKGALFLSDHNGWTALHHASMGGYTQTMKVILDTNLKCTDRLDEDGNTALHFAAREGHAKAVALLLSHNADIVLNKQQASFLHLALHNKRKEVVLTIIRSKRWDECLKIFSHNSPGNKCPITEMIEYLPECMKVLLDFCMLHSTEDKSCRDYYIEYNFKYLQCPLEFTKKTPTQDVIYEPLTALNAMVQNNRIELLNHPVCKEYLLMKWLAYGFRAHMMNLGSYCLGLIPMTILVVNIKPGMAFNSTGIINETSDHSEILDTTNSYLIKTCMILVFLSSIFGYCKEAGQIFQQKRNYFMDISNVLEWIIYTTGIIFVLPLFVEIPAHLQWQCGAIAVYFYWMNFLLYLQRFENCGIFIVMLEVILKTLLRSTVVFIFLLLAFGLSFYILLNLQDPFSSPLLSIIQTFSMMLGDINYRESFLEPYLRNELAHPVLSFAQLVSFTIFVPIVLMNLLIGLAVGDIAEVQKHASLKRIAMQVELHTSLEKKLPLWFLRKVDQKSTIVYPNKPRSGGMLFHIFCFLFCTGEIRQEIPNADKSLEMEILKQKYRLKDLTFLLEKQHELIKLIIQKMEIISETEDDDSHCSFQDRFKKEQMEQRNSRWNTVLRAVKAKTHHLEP
Sequence of rat TRPA1 (Q6RI86 whole entry): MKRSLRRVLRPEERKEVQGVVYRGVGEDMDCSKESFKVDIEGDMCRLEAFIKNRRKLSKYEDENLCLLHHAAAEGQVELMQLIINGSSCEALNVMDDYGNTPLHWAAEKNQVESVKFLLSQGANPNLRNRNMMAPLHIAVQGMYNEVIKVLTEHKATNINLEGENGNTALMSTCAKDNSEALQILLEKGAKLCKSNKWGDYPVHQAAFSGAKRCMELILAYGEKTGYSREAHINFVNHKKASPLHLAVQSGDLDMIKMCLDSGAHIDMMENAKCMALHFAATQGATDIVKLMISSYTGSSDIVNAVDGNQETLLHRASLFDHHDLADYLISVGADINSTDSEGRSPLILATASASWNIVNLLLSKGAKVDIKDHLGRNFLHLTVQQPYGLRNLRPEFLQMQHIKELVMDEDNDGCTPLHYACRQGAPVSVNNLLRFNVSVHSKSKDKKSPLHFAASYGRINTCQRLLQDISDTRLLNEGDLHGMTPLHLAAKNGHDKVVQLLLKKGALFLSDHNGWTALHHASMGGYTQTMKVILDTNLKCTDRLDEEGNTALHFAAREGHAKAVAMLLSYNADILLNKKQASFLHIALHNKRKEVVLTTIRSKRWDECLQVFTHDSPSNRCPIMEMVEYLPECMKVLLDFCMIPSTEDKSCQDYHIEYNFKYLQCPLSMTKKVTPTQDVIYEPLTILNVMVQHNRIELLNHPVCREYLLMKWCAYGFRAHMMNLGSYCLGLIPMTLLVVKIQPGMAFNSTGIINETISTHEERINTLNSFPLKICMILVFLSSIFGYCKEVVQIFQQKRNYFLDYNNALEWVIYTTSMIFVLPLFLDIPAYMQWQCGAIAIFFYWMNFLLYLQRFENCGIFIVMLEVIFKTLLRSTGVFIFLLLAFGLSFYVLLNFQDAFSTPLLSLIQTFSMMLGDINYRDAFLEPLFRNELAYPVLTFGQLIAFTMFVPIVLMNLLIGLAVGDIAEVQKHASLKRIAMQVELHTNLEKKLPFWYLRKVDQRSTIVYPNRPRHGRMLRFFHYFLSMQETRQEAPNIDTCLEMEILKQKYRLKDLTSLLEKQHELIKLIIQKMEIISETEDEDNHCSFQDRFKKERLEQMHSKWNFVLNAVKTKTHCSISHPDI
Sequence of dog TRPA1 (A0A8I3Q1Q7 1-1118): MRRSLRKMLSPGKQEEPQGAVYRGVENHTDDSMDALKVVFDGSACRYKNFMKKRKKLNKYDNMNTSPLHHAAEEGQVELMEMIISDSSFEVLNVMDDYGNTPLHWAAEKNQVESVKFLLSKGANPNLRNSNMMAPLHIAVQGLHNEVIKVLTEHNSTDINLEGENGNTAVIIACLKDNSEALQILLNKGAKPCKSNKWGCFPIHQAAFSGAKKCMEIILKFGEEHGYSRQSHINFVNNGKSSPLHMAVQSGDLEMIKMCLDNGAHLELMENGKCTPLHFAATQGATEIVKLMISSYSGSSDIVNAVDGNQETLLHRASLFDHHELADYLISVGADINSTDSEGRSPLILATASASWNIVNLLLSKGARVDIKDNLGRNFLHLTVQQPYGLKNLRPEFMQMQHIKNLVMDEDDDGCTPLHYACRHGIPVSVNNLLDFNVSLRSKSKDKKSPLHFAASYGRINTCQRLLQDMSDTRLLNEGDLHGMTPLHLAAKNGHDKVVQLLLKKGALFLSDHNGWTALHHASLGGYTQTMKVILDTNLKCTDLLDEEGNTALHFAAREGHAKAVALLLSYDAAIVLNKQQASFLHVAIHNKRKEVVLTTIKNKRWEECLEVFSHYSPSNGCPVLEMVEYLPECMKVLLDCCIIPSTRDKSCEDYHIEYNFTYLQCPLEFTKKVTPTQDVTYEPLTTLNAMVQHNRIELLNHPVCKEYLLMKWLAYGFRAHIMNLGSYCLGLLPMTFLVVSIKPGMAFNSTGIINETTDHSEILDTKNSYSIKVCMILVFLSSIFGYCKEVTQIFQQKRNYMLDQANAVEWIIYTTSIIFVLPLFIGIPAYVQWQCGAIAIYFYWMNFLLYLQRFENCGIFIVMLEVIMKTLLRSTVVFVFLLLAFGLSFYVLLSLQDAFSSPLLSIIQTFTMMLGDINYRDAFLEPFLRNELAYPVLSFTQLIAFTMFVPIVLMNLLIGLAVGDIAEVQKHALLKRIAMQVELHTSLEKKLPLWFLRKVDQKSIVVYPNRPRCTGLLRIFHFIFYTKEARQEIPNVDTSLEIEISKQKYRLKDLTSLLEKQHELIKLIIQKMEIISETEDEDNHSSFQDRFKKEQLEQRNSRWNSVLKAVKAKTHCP
Sequence of guinea pig TRPA1 (H0VJD1 1-991): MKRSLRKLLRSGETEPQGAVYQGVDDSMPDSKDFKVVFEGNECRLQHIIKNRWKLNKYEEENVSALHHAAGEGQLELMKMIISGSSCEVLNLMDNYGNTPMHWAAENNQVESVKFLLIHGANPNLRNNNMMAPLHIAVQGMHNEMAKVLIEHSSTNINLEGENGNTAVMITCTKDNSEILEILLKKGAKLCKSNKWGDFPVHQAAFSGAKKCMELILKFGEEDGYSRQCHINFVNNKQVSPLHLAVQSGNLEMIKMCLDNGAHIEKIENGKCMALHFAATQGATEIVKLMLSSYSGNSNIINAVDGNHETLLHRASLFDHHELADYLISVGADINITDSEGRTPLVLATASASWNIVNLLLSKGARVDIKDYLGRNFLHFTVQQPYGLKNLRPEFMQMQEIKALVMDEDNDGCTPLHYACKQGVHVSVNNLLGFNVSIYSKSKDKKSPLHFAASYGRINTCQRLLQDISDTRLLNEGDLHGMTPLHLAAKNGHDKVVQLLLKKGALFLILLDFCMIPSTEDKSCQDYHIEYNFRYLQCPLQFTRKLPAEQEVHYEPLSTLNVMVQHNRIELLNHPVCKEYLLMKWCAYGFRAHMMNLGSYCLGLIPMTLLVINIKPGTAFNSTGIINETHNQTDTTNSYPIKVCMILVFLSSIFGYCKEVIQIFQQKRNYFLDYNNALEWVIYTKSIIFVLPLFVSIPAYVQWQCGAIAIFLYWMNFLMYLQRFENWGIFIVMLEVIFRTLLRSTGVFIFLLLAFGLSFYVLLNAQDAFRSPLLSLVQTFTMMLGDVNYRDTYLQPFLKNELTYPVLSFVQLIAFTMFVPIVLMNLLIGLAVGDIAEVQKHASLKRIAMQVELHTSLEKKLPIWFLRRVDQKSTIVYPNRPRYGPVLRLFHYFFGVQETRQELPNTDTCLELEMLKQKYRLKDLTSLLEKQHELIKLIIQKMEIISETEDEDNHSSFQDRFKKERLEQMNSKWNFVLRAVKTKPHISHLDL

In the case of `C=CCN=C=S` [AITC, allyl isothiocyanate], the “activation of rat TRPA1” value (rat TRPA1) was “robust response”, the “activation of chicken TRPA1” value (chicken TRPA1) was “robust response” and the “activation of guinea pig TRPA1” value (guinea pig TRPA1) was “robust response”. For the same molecule, the Hill slope (human TRPA1; concentration-response, human TRPA1) was 1.4, the “activation of human TRPA1” value (human TRPA1; species comparison) was “robust response” and the “activation of dog TRPA1” value (dog TRPA1) was “robust response”.
